Test results from ChEMBL document CHEMBL1914356, “Maslinic acid derivatives induce significant apoptosis in b16f10 murine melanoma cells” (2011).
The source made the active and inactive calls. The rule behind the calls is not given here.

Legend:
[1] = test system: B16-F10; assay: Induction of apoptosis in mouse B16F10 cells assessed as necrotic cells at 30 uM after 24 hrs using annexin V-FITC/propidium iodide staining by flow cytometry; type: functional
Procedure, shortened: (§1)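 B16-F10 cells grown in DMEM with 4 mM L-glutamine, 1 mM pyruvate, 4.5 g/L glucose and 10% FBS. 300,000 cells/well were plated, then treated in DMSO after 24 h. Vehicle and medium-alone controls were included. Cells were detached with EDTA-trypsin, PBS-washed and set at 1 × 10^6 cells/mL in binding buffer. Annexin V-FITC/PI staining ran 15 min at room temperature in the dark, followed by flow cytometry within 1 h.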

[2] = test system: B16-F10; assay: Induction of apoptosis in mouse B16F10 cells at 30 uM after 24 hrs using annexin V-FITC/propidium iodide staining by flow cytometry; type: functional; procedure, shortened: as §1
[3] = test system: B16-F10; assay: Induction of apoptosis in mouse B16F10 cells assessed as early/late apoptotic cells at 30 uM after 24 hrs using annexin V-FITC/propidium iodide staining by flow cytometry; type: functional; procedure, shortened: as §1
[4] = test system: B16-F10; assay: Induction of apoptosis in mouse B16F10 cells assessed as total apoptosis at 20 uM after 48 hrs using annexin V-FITC/propidium iodide staining by flow cytometry; type: functional, cell-based
Procedure, shortened: (§2)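 B16-F10 cells in DMEM/10% FBS were plated at 300,000 cells/well, then treated 24 h later, in duplicate, in DMSO at […] for 24 or 48 h. Vehicle and medium controls were included. Annexin V-FITC/PI staining ran 15 min at room temperature in the dark. Total apoptosis (early + late) was read by flow cytometry as mean ± SD from two independent experiments.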

[5] = test system: B16-F10; assay: Induction of apoptosis in mouse B16F10 cells assessed as total apoptosis at 20 uM after 24 hrs using annexin V-FITC/propidium iodide staining by flow cytometry; type: functional; procedure, shortened: as §2
[6] = test system: B16-F10; assay: Induction of apoptosis in mouse B16F10 cells assessed as total apoptosis at 1 uM after 24 hrs using annexin V-FITC/propidium iodide staining by flow cytometry; type: functional
Procedure, shortened: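 B16-F10 cells grown in DMEM with 4 mM L-glutamine, 1.5 g/L bicarbonate, 1 mM pyruvate, 4.5 g/L glucose, 10% FBS. Seeded at 300,000 cells/well in 6-well dishes, treated 24 h later with compound in DMSO. Vehicle and medium-only controls. Detached with EDTA-trypsin, PBS-washed, stained with annexin V-FITC and PI 15 min at room temperature in dark. Total apoptosis = early + late. Mean ± SD, two independent experiments.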

| SMILES | Activity [1] [%] | further results |
| --- | --- | --- |
| Cc1ccc(S(=O)(=O)OC[C@]23CCC(C)(C)C[C@H]2C2=CC[C@@H]4[C@@]5(C)C[C@H]6OC(C)(C)O[C@@H]6C(C)(C)[C@@H]5CC[C@@]4(C)[C@]2(C)CC3)cc1 | <10 |  |
| COC(=O)[C@]12CCC(C)(C)C[C@H]1C1=CC[C@@H]3[C@@]4(C)C[C@@H](O)C(=O)[C@](C)(CO)[C@@H]4CC[C@@]3(C)[C@]1(C)CC2 | <10 | Activity [2]: 30% |
| CC1(C)CC[C@]2(C(=O)OCc3ccccc3)CC[C@]3(C)C(=CC[C@@H]4[C@@]5(C)C[C@H](O)[C@H](O)C(C)(C)[C@@H]5CC[C@]43C)[C@@H]2C1 [BENZYL AUGUSTATE] | <10 | Activity [3]: 80%; Activity [4]: Active |
| CC1(C)CC[C@]2(C(=O)O)CC[C@]3(C)C(=CC[C@@H]4[C@@]5(C)C[C@@H](O)[C@H](O)C(C)(C)[C@@H]5CC[C@]43C)[C@@H]2C1 |  | Activity [4]: Active |
| CC1(C)CC[C@]2(C(=O)O)CC[C@]3(C)C(=CC[C@@H]4[C@@]5(C)CC[C@H](O)C(C)(C)[C@@H]5CC[C@]43C)[C@@H]2C1 [OLEANOLIC_ACID] | <10 |  |
| COC(=O)[C@]12CCC(C)(C)C[C@H]1[C@@](O)(/C=C\[C@@]13O[C@]1(C)CC[C@H]1C(C)(C)CCC[C@@]13C)[C@](C)(O)CC2 | <10 |  |
| CC1(C)CC[C@]2(C(=O)OCc3ccccc3)CC[C@]3(C)C(=CC[C@@H]4[C@@]5(C)CC(=O)[C@H](O)C(C)(C)[C@@H]5CC[C@]43C)[C@@H]2C1 | <10 | Activity [3]: 80%; Activity [5]: > 70%; Activity [4]: Active |
| CC(=O)O[C@H]1CC[C@]2(C)[C@H]3C[C@H](OC(C)=O)[C@]45OC(=O)[C@@]6(CCC(C)(C)C[C@H]64)CC[C@@]5(C)[C@]3(C)CC[C@H]2C1(C)C | <10 | Activity [2]: 30% |
| COC(=O)[C@]12CCC(C)(C)C[C@H]1[C@]1(/C=C\[C@@]34O[C@]3(C)CC[C@H]3C(C)(C)[C@@H](O)CC[C@@]34C)O[C@@]1(C)CC2 | <10 | Activity [2]: 30% |
| C=C1CC[C@H]2C(C)(C)[C@@H](OC(C)=O)CC[C@]2(C)/C1=C/CC1=C(C)CCC2(C(=O)OC)CCC(C)(C)C[C@@H]12 (single isomer, unassigned) | <10 |  |
| CC1(C)CC[C@]2(C(=O)OCc3ccccc3)CC[C@]3(C)C(=CC[C@@H]4[C@@]5(C)C=C(O)C(=O)C(C)(C)[C@@H]5CC[C@]43C)[C@@H]2C1 | <10 | Activity [3]: 80%; Activity [4]: Active |
| COC(=O)C12CCC(C)=C(/C=C\C3=C(C)CC[C@H]4C(C)(C)[C@@H](O)CC[C@]34C)[C@@H]1CC(C)(C)CC2 (single isomer, unassigned) | <10 |  |
| CC(=O)O[C@@H]1C[C@]2(C)[C@H]3CC=C4[C@@H]5CC(C)(C)CC[C@]5(C(=O)O)CC[C@@]4(C)[C@]3(C)CC[C@H]2C(C)(C)[C@H]1OC(C)=O | <10 |  |
| CC1(C)CC[C@]2(CO)CC[C@]3(C)C(=CC[C@@H]4[C@@]5(C)C[C@H](O)[C@H](O)C(C)(C)[C@@H]5CC[C@]43C)[C@@H]2C1 | <10 |  |
| COC(=O)[C@]12CCC(C)(C)C[C@H]1C1=CC[C@@H]3[C@@]4(C)C[C@@H](C=O)C(C)(C)[C@@H]4CC[C@@]3(C)[C@]1(C)CC2 | <10 |  |
| COC(=O)C12CCC(C)=C(/C=C\C3=C(C)CC[C@H]4C(C)(C)[C@@H](OC(C)=O)CC[C@]34C)[C@@H]1CC(C)(C)CC2 (single isomer, unassigned) | <10 |  |
| CC1(C)CC[C@]2(CN)CC[C@]3(C)C(=CC[C@@H]4[C@@]5(C)C[C@@H](O)[C@H](O)C(C)(C)[C@@H]5CC[C@]43C)[C@@H]2C1 | <10 |  |
| CC(=O)O[C@@H]1C[C@]2(C)[C@H]3CC=C4[C@@H]5CC(C)(C)CC[C@]5(C(N)=O)CC[C@@]4(C)[C@]3(C)CC[C@H]2C(C)(C)[C@H]1OC(C)=O | <10 |  |
| CC1(C)CC[C@]2(C(=O)O)CC[C@]3(C)C(=CC[C@@H]4[C@@]5(C)CC(=O)[C@H](O)C(C)(C)[C@@H]5CC[C@]43C)[C@@H]2C1 | <10 | Activity [3]: 80%; Activity [4]: Active |

| SMILES | Activity [1] [%] | further results |
| --- | --- | --- |
| CC(=O)O[C@H]1CC[C@]2(C)[C@H]3C=C[C@]45OC(=O)[C@@]6(CCC(C)(C)C[C@H]64)CC[C@@]5(C)[C@]3(C)CC[C@H]2C1(C)C | <10 |  |
| COC(=O)[C@]12CCC(C)(C)C[C@H]1[C@@](O)(/C=C\[C@@]13O[C@]1(C)CC[C@H]1C(C)(C)[C@@H](O)CC[C@@]13C)[C@](C)(O)CC2 | <10 | Activity [2]: 30% |
| C=C1C2CC3[C@@]4(C)CC[C@H](OC(C)=O)C(C)(C)C4CC[C@@]3(C)C2=CC[C@@]2(C(=O)OC)CCC(C)(C)CC12 (some centres undefined) | <10 |  |
| CC(=O)O[C@H]1CC[C@]2(C)C3=CC(=O)[C@]45OC(=O)[C@@]6(CCC(C)(C)C[C@H]64)CC[C@@]5(C)[C@]3(C)CC[C@H]2C1(C)C | <10 |  |
| CC1(C)CC[C@]2(C(=O)[O-])CC[C@]3(C)C(=CC[C@@H]4[C@@]5(C)C[C@@H](O)[C@H](O)C(C)(C)[C@@H]5CC[C@]43C)[C@@H]2C1.[Na+] [SODIUM MASLINATE] | <10 | Activity [3]: 80%; Activity [5]: 70%; Activity [6]: 56.67% |
| C=C1CC[C@H]2C(C)(C)CCC[C@]2(C)/C1=C/CC1=C(C)CCC2(C(=O)OC)CCC(C)(C)C[C@@H]12 (single isomer, unassigned) | <10 |  |
| C=C1C[C@]2(C)[C@H]3CC=C4[C@@H]5CC(C)(C)CC[C@]5(C(=O)OC)CC[C@@]4(C)[C@]3(C)CC[C@H]2C(C)(C)[C@H]1OC(C)=O | <10 |  |
| COC(=O)[C@]12CCC(C)(C)C[C@H]1C1=CC[C@@H]3[C@@]4(C)C[C@H](OC(C)=O)[C@@H](O)C(C)(C)[C@@H]4CC[C@@]3(C)[C@]1(C)CC2 | <10 |  |
| CC1(C)CC[C@]2(CO)CC[C@]3(C)C(=CC[C@@H]4[C@@]5(C)C[C@H]6OC(C)(C)O[C@@H]6C(C)(C)[C@@H]5CC[C@]43C)[C@@H]2C1 | <10 |  |
| CC1(C)CC[C@]2(C(N)=O)CC[C@]3(C)C(=CC[C@@H]4[C@@]5(C)C[C@@H](O)[C@H](O)C(C)(C)[C@@H]5CC[C@]43C)[C@@H]2C1 | <10 | Activity [3]: 80%; Activity [5]: 70%; Activity [4]: Active |
| CC1(C)CC[C@]2(C(=O)O)CC[C@]3(C)C(=CC[C@@H]4[C@@]5(C)C[C@H](O)[C@H](O)C(C)(C)[C@@H]5CC[C@]43C)[C@@H]2C1 [AUGUSTIC ACID] | <10 |  |
| COC(=O)[C@]12CCC(C)(C)C[C@H]1C1=CC[C@@H]3[C@@]4(C)C=CC(=O)C(C)(C)[C@@H]4CC[C@@]3(C)[C@]1(C)CC2 | <10 |  |
| CC(=O)O[C@H]1CC[C@]2(C)[C@H]3C[C@H](O)[C@]45OC(=O)[C@@]6(CCC(C)(C)C[C@H]64)CC[C@@]5(C)[C@]3(C)CC[C@H]2C1(C)C | <10 |  |
| CC1(C)CC[C@]2(C(=O)O)CC[C@]3(C)C(=CC[C@@H]4[C@@]5(C)C[C@@H](O)[C@H](O)C(C)(C)[C@@H]5CC[C@]43C)[C@@H]2C1 [MASLINIC ACID] | <10 |  |
| CC1(C)CC[C@]2(CO)CC[C@]3(C)[C@](O)([C@H](O)C=C4[C@@]5(C)CC[C@H](O)C(C)(C)[C@@H]5CC[C@]43C)[C@@H]2C1 | <10 |  |
| COC(=O)[C@]12CCC(C)(C)C[C@H]1C1=CC[C@@H]3[C@@]4(C)C[C@@H](OC(C)=O)C(=O)C(C)(C)[C@@H]4CC[C@@]3(C)[C@]1(C)CC2 | <10 |  |
| CC1(C)CC[C@]2(C(=O)O)CC[C@]3(C)C(=CC[C@@H]4[C@@]5(C)C=C(O)C(=O)C(C)(C)[C@@H]5CC[C@]43C)[C@@H]2C1 | <10 | Activity [3]: 80%; Activity [4]: Active |
| CC1(C)CC[C@]2(CN=[N+]=[N-])CC[C@]3(C)C(=CC[C@@H]4[C@@]5(C)C[C@@H](O)[C@H](O)C(C)(C)[C@@H]5CC[C@]43C)[C@@H]2C1 | <10 |  |
| CC1(C)CC[C@]2(CO)CC[C@]3(C)C(=CC[C@@H]4[C@@]5(C)C[C@@H](O)[C@H](O)C(C)(C)[C@@H]5CC[C@]43C)[C@@H]2C1 | <10 |  |
